In ChEMBL document CHEMBL4342524, “Discovery of M-808 as a Highly Potent, Covalent, Small-Molecule Inhibitor of the Menin-MLL Interaction with Strong In Vivo Antitumor Activity” (J Med Chem, 2020):
pIC50: −log10 of the molar value. The source made the active and inactive calls. The calls are words filed in the database; no cut-off is given here.

What was measured:
[1] = system: MV4-11; assay: Growth inhibition of human MV4-11 cells after 7 days by WST-8 assay; format: functional, cell-based; settings: MV4-11, 168 h
In short: (§1)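 Cells cultured in IMDM or RPMI 1640 with 10% FBS at 37 °C, 5% CO2. Growth read by WST-8 at 450 nm after at least 1 h with reagent. Signals normalized to untreated cells and IC50 fitted by nonlinear regression; mean and SD from three independent experiments.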

[2] = system: MOLM-13; assay: Growth inhibition of human MOLM13 cells after 7 days by WST-8 assay; format: functional, cell-based; settings: MOLM-13, 168 h; in short: as §1
[3] = system: HL-60; assay: Growth inhibition of human HL60 cells after 7 days by WST-8 assay; format: functional, cell-based; settings: HL-60, 168 h; in short: as §1
[4] = molecular target: T1, Menin (Homo sapiens, UniProt O00255); assay: Inhibition of menin (unknown origin) by fluorescence polarization assay
T1 sequence (O00255 whole entry): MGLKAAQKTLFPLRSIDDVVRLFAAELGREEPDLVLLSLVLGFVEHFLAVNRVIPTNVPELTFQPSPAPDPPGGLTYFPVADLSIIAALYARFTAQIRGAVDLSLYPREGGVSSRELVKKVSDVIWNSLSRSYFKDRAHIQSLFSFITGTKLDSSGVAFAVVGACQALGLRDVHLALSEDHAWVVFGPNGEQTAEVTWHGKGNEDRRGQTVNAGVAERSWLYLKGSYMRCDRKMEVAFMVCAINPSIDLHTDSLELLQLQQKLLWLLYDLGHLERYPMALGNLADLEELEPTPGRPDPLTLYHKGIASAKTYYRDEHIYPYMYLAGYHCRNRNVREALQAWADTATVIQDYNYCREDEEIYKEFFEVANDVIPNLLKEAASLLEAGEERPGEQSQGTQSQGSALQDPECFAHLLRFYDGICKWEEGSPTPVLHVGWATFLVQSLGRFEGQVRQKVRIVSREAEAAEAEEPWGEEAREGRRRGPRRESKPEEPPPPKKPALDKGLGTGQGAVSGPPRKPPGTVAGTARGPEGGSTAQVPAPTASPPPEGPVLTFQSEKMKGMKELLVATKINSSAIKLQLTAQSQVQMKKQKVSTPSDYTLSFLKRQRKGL
In short: (§2)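 Competitive FP assay: 4 nM menin and 2 nM fluorescein-labeled tracer (final concentrations) in PBS with 100 μg/mL bovine γ-globulin and 0.01% Triton X-100. Compounds added from DMSO at varying concentrations and incubated 1 h at room temperature. IC50 obtained by nonlinear sigmoidal fitting of the FP decrease against total compound concentration.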

[5] = molecular target: T2, Menin (Homo sapiens) (UniProt O00255); assay: Covalent binding affinity to human menin assessed as protein-compound complex formation at protein to compound ratio of 1:1.2 after 1 hr by LC-MS analysis relative to control
T2 sequence (whole entry): T1 sequence (O00255 whole entry)
In short: (§3)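 Diluted to 1 mg/mL, then run on reverse-phase C4 LC with a 5–100% MeCN/0.2% formic acid gradient and Q-TOF MS. Intact masses obtained by maximum-entropy deconvolution.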

[6] = molecular target: T2, Menin (Homo sapiens); assay: Covalent binding affinity to human menin assessed as protein-compound complex formation at protein to compound ratio of 1:1.2 measured after overnight incubation by LC-MS analysis relative to control; in short: as §3
[7] = molecular target: T1, Menin; assay: Inhibition of fluorescent labeled tracer binding to Menin (unknown origin) after 1 hr by fluorescence polarization competitive binding assay; in short: as §2
[8] = system: Mus musculus; assay: Downregulation of Hoxa9 expression in tumors of CB-17 SCID mouse xenografted with human MV4-11 cells at 10 mg/kg, iv administered as single dose and measured after 24 hrs by RT-qPCR analysis; format: functional, organism-based
In short: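 MV4;11 subcutaneous xenografts in female C.B-17 SCID mice; single IV dose of 10 mg/kg or vehicle. Tumors collected 24 h post-dose, 3 mice per group, snap-frozen and powdered. Total RNA converted to cDNA; HOXA9, MEIS1 and GAPDH measured by TaqMan real-time PCR; relative expression by comparative Ct.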

[9] = system: Mus musculus; assay: Downregulation of MEIS1 expression in tumors of CB-17 SCID mouse xenografted with human MV4-11 cells at 10 mg/kg, iv administered as single dose and measured after 24 hrs by RT-qPCR analysis relative to control; format: functional
In short: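 Female C.B-17 SCID mice bearing subcutaneous MV4;11 flank xenografts were given a single IV dose (vehicle control). Tumors were harvested at 24 h, 3 mice per time point, snap-frozen in liquid N2 and ground. Total RNA was reverse-transcribed, and HOXA9, MEIS1 and GAPDH were measured by TaqMan real-time PCR. Relative expression was calculated by the comparative Ct method.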

[10] = Toxicity in SCID mouse assessed as drug tolerability at 10 mg/kg, iv administered every other day for 1 week; format: organism-based; settings: in vivo, 168 h
[11] = Toxicity in SCID mouse assessed as reduction in body weight at 25 mg/kg, iv administered every other day for 1 week relative to control; format: organism-based; design: scale not given: the % may be the effect or the level left; settings: in vivo, 168 h
[12] = Toxicity in SCID mouse assessed as drug tolerability at 25 mg/kg, iv administered every other day for 1 week; format: organism-based; settings: in vivo, 168 h
[13] = system: Mus musculus; assay: In vivo inhibition of Menin-MLL protein-protein interaction in CB-17 SCID mouse xenografted with human MV4-11 cells assessed as reduction in MEIS1 expression in tumor at 25 mg/kg, iv measured after 6 to 24 hrs by RT-qPCR analysis; format: functional, organism-based
In short: (§4)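 MV4;11 flank xenografts in female C.B-17 SCID mice given a single 25 mg/kg IV dose or vehicle. Tumors harvested at 6, 24 and 48 h, 3 mice per time point, and frozen in liquid N2. RNA extracted; HOXA9 and MEIS1, with GAPDH, quantified by TaqMan qRT-PCR using the comparative Ct method.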

[14] = system: Mus musculus; assay: In vivo inhibition of Menin-MLL protein-protein interaction in CB-17 SCID mouse xenografted with human MV4-11 cells assessed as reduction in HOXA9 expression in tumor at 25 mg/kg, iv measured after 6 to 24 hrs by RT-qPCR analysis; format: functional, organism-based; in short: as §4
[15] = system: MV4-11; assay: Antitumor activity against human MV4-11 cells xenografted in CB-17 SCID mouse assessed as effect on tumor growth at 10 mg/kg, iv administered every other day for 1 week (11 doses); format: functional, organism-based
In short: (§5)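 Female C.B-17 SCID mice inoculated s.c. in the flank with 5 × 10^6 MV4;11 cells in 0.1 mL 1:1 PBS/Matrigel (final Matrigel 5 mg/mL). Dosed IV every other day, 3 times per week, 11 doses in total; vehicle-only control group. Tumor volume by calipers as (A × B²)/2, and body weight, measured 2–3 times weekly during treatment and at least weekly afterward. Toxicity signs monitored.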

[16] = system: MV4-11; assay: Antitumor activity against human MV4-11 cells xenografted in CB-17 SCID mouse assessed as tumor growth inhibition at 25 mg/kg, iv administered every other day for 1 week (11 doses) and measured on day 35 post treatment relative to control; format: functional; settings: MV4-11, iv, read-out: TGI
[17] = system: MV4-11; assay: Antitumor activity against human MV4-11 cells xenografted in CB-17 SCID mouse assessed as tumor volume at 25 mg/kg, iv administered every other day for 1 week (11 doses) and measured on day 35 post treatment (reference value: 92 mm3); format: functional
[18] = Toxicity in CB-17 SCID mouse xenografted with human MV4-11 cells assessed as effect on body weight at 10 to 25 mg/kg, iv administered every other day for 1 week (11 doses); format: organism-based; settings: in vivo, 168 h; in short: as §5
[19] = Toxicity in CB-17 SCID mouse xenografted with human MV4-11 cells assessed as effect on clinical signs at 10 to 25 mg/kg, iv administered every other day for 1 week (11 doses); format: organism-based; settings: in vivo, 168 h; in short: as §5

Compound	pIC50 [1]	pIC50 [2]	pIC50 [3]	Activity [5] [%]	Activity [6] [%]	further results
COC(=O)N[C@H]1CCC[C@@H]1[C@](C#N)(c1cccc(F)c1)C1CCN(CC2CN(c3ccc(S(=O)(=O)C4CN(C(=O)/C=C/CN(C)C)C4)cc3)C2)CC1	8.40	7.72	5.82	95	100	pIC50 [4]: 8.48
COC(=O)N[C@H]1CCC[C@@H]1[C@](CN1CCC1)(c1cccc(F)c1)C1CCN(CC2CN(c3ccc(S(=O)(=O)C4CN(C(=O)/C=C/CN5CCC(F)(F)CC5)C4)cc3)C2)CC1	8.40	7.70	5.49	0	0	
COC(=O)N[C@H]1CCC[C@@H]1[C@](CN(C)C)(c1cccc(F)c1)C1CCN(CC2CN(c3ccc(S(=O)(=O)C4CN(C(=O)/C=C/CN(C)C)C4)cc3)C2)CC1	8.96	8.70	6.15			
CCc1nccn1C[C@@](c1cccc(F)c1)(C1CCN(CC2CN(c3ccc(S(=O)(=O)C4CN(C(=O)/C=C/CN(C)C)C4)cc3)C2)CC1)[C@H]1CCC[C@@H]1NC(=O)OC	8.70	7.96	< 5.00	100	100	pIC50 [7]: 8.77
COC(=O)N[C@H]1CCC[C@@H]1[C@](CN1CCC1)(c1cccc(F)c1)C1CCN(CC2CN(c3ccc(S(=O)(=O)C4CN(C(=O)/C=C/CN5CCC(F)CC5)C4)cc3)C2)CC1	8.52	7.68	5.44	20	100	
COC(=O)N[C@H]1CCC[C@@H]1[C@](CN1CCC1)(c1cccc(F)c1)C1CCN(CC2CN(c3ccc(S(=O)(=O)C4CN(C(=O)/C=C/CN(C)C)C4)cc3)C2)CC1		8.10	5.52	75	100	Activity [8]: Active; fold change (FC) [9]: >2; Activity [10]: Non-Toxic; Activity [11]: > 10%
COC(=O)N[C@H]1CCC[C@@H]1[C@](CN1CCCCC1)(c1cccc(F)c1)C1CCN(CC2CN(c3ccc(S(=O)(=O)C4CN(C(=O)/C=C/CN(C)C)C4)cc3)C2)CC1	7.40	6.80	6.22			
COC(=O)N[C@H]1CCC[C@@H]1[C@](CN1CCC1)(c1cccc(F)c1)C1CCN(CC2CN(c3ccc(S(=O)(=O)C4CN(C(=O)/C=C/CN5CC(F)C5)C4)cc3)C2)CC1	9.00	8.52	5.70	20	75	
C=CC(=O)N1CC(S(=O)(=O)c2ccc(N3CC(CN4CCC([C@@](CN5CCC5)(c5cccc(F)c5)[C@H]5CCC[C@@H]5NC(=O)OC)CC4)C3)cc2)C1	7.64	6.43	5.59	50	75	
COC(=O)N[C@H]1CCC[C@@H]1[C@](CN1CCC1)(c1cccc(F)c1)C1CCN(CC2CN(c3ccc(S(=O)(=O)C4CN(C(=O)/C=C/CN5CC(F)(F)C5)C4)cc3)C2)CC1	8.40	7.82	5.55	0	0	
COC(=O)N[C@H]1CCC[C@@H]1[C@](CN1CCC1)(c1cccc(F)c1)C1CCN(CC2CN(c3ccc(S(=O)(=O)C4CN(C(=O)/C=C/CN5CCC5)C4)cc3)C2)CC1		8.52	5.68	75	100	
COC(=O)N[C@H]1CCC[C@@H]1[C@](CN1CCC1)(c1cccc(F)c1)C1CCN(CC2CN(c3ccc(S(=O)(=O)C4CN(C(=O)/C=C/CN5CCCCC5)C4)cc3)C2)CC1	9.00	8.40	5.55	75	100	pIC50 [7]: 8.59; Activity [8]: Active; fold change (FC) [9]: >2; Activity [10]: Non-Toxic; Activity [12]: Non-Toxic; inhibition [13]: Active; inhibition [14]: Active; Activity [15]: inactive; inhibition in vivo at 25 mg/kg [16]: 97%; Activity [17]: 59 mm3; Activity [18]: Non-Toxic; Activity [19]: Non-Toxic
COC(=O)N[C@H]1CCC[C@@H]1[C@](CN1CCCC1)(c1cccc(F)c1)C1CCN(CC2CN(c3ccc(S(=O)(=O)C4CN(C(=O)/C=C/CN(C)C)C4)cc3)C2)CC1	8.30	7.82	5.85			
COC(=O)N[C@H]1CCC[C@@H]1[C@](Cn1ccnn1)(c1cccc(F)c1)C1CCN(CC2CN(c3ccc(S(=O)(=O)C4CN(C(=O)/C=C/CN(C)C)C4)cc3)C2)CC1		7.85	5.32			
COC(=O)N[C@H]1CCC[C@@H]1[C@](CN1CCC1)(c1cccc(F)c1)C1CCN(CC2CN(c3ccc(S(=O)(=O)C4CN(C(=O)/C=C/CN5CCCC5)C4)cc3)C2)CC1		8.05	5.68	100	100	Activity [8]: Active; fold change (FC) [9]: >2; Activity [10]: Non-Toxic; Activity [11]: > 10%
